According to the RNAGym collection of RNA variant scans (doi:10.1126/science.aae0568):
Variants at the floor of the assay were thinned out.

B1: tRNA (parent)
chain: GUUCCGUUGGCGUAAUGGUAACGCGUCUCCCUCCUAAGGAGAAGACUGCGGGUUCGAGUCCCGUACGGAACG

Variants of: B1
Assay: yeast fitness relative to wild type (ratio to wild type); higher = fitter; tRNA-Arg(CCU), competitive growth, 37 C, YPD
How it was run: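 Gene amplicons from the start population and from each of six end populations were read by 100-nucleotide paired-end sequencing. Those end populations came from pooled Saccharomyces cerevisiae strains carrying tRNA-Arg(CCU) gene variants at the native locus, competed in YPD at 37°C for 24 hours. Fitness relative to wild type was worked out from changes in genotype frequencies. Genotypes needed ≥ 100 starting reads, and estimates < 0.5 were set to 0.5.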

Going from U3G A14G to U3G A14G C60G, the yeast fitness falls from 0.907 to ≤ 0.5.

Compared with U3G A15C, U3G A15G C34A A70G is higher in yeast fitness: 0.511 for the first, 0.555 for the second.

U3G A20C A21G C61A and U3G A20C A43U C55A A65U A70G cannot be ordered by yeast fitness: ≤ 0.5 for the first, ≤ 0.5 for the second.

First: U3G A20C G44C C61U
Second: U3G A21C G67U
The yeast fitness of the first is higher: 0.606 for the first, ≤ 0.5 for the second.

U3G A36G G52A C66A A69U and U3G A37U G63A C66U cannot be ordered by yeast fitness: ≤ 0.5 for the first, ≤ 0.5 for the second.

Compared with U3G A43G G56A, U3G A43U C62U is higher in yeast fitness: 0.601 for the first, 0.727 for the second.

First: U3G A43U U54A A57C
Second: U3G A45G A69U
The yeast fitness of the first is lower: 0.588 for the first, 0.763 for the second.

Going from U3G A45G U54C to U3G C4A A40U C66A A69C, the yeast fitness falls from 0.678 to ≤ 0.5.

U3G C4G A70C and U3G C4G C22U C29U G52C G63A G67U A70C cannot be ordered by yeast fitness: ≤ 0.5 for the first, ≤ 0.5 for the second.

Compared with U3G C4U, U3G C4U A20G U35A G58A G67U is lower in yeast fitness: 0.915 for the first, ≤ 0.5 for the second.

U3G C4U C30U C33G C55U G68U and U3G C5A A20G C29U C31A C55U A57C cannot be ordered by yeast fitness: ≤ 0.5 for the first, ≤ 0.5 for the second.

U3G C5A C34A and U3G C5G A20C cannot be ordered by yeast fitness: ≤ 0.5 for the first, ≤ 0.5 for the second.

U3G C5G A20C C61U and U3G C5G G10A C30G C31G C49A C60U G67A cannot be ordered by yeast fitness: ≤ 0.5 for the first, ≤ 0.5 for the second.

Going from U3G C5U to U3G C11A G23C G52C, the yeast fitness falls from 0.724 to ≤ 0.5.

U3G C11G A15C C60U and U3G C11U A40C A45C U47C A57C C62U cannot be ordered by yeast fitness: ≤ 0.5 for the first, ≤ 0.5 for the second.

Going from U3G C11U G67A to U3G C24A C30U, the yeast fitness falls from 0.564 to ≤ 0.5.

First: U3G C24A C34A C46G
Second: U3G C29A U53A
The yeast fitness of the first is higher: 0.581 for the first, ≤ 0.5 for the second.

First: U3G C30G A40C C46U
Second: U3G C30G A70C
The yeast fitness of the first is lower: 0.57 for the first, 0.628 for the second.

Compared with U3G C30U G48C A65U G68C, U3G C31U C49U is higher in yeast fitness: ≤ 0.5 for the first, 0.681 for the second.

U3G C33U A42G A57U C61A and U3G C49G G56A cannot be ordered by yeast fitness: ≤ 0.5 for the first, ≤ 0.5 for the second.

Compared with U3G C55U, U3G C66U is lower in yeast fitness: 0.784 for the first, 0.699 for the second.

U3G G6A U8C and U3G G17C G18C C22A C60A C66U cannot be ordered by yeast fitness: ≤ 0.5 for the first, ≤ 0.5 for the second.

Compared with U3G G18A A65U, U3G G38A C60A is lower in yeast fitness: 0.548 for the first, ≤ 0.5 for the second.

First: U3G G41C G51C A57G
Second: U3G G44A C66U
The yeast fitness of the first is lower: ≤ 0.5 for the first, 0.582 for the second.

U3G G44A G67C and U3G G48A U53G cannot be ordered by yeast fitness: ≤ 0.5 for the first, ≤ 0.5 for the second.

First: U3G G51A
Second: U3G G51A C66U
The yeast fitness of the first is higher: 0.701 for the first, ≤ 0.5 for the second.

First: U3G G63A
Second: U3G U7C G18A C30G G41U C49G
The yeast fitness of the first is higher: 0.849 for the first, ≤ 0.5 for the second.

U3G U8A C24A G56C and U3G U8A C31A G52A cannot be ordered by yeast fitness: ≤ 0.5 for the first, ≤ 0.5 for the second.

First: U3G U8C A15U G25A C49A
Second: U3G U8C C62U
The yeast fitness of the first is lower: ≤ 0.5 for the first, 0.525 for the second.

U3G U13C A14U C61G C62U and U3G U13C C33G cannot be ordered by yeast fitness: ≤ 0.5 for the first, ≤ 0.5 for the second.

U3G U13G C30A C31A and U3G U16C G39C A45C C49G C62G cannot be ordered by yeast fitness: ≤ 0.5 for the first, ≤ 0.5 for the second.

U3G U19A G51A C66G and U3G U28A C33U A36G C66A cannot be ordered by yeast fitness: ≤ 0.5 for the first, ≤ 0.5 for the second.

First: U3G U28C C62U
Second: U3G U32C
The yeast fitness of the first is lower: 0.638 for the first, 0.86 for the second.

First: U3G U54G A57C
Second: U3G U59C
The yeast fitness of the first is lower: ≤ 0.5 for the first, 0.888 for the second.

First: C4A
Second: C4A A14C A21G C29A C34U A69U
The yeast fitness of the first is higher: 0.998 for the first, ≤ 0.5 for the second.

Going from C4A A14C U19A to C4A A14G A36U A57U, the yeast fitness rises from ≤ 0.5 to 0.953.

C4A A14G C24U U32G A43G A65U and C4A A14G G17A C60G cannot be ordered by yeast fitness: ≤ 0.5 for the first, ≤ 0.5 for the second.

C4A A14G U26A and C4A A14G U64A A70C cannot be ordered by yeast fitness: ≤ 0.5 for the first, ≤ 0.5 for the second.

C4A A14U A20C U28G A42G and C4A A14U A20C U28G G58C C61A cannot be ordered by yeast fitness: ≤ 0.5 for the first, ≤ 0.5 for the second.

C4A A14U A20C U28G G67A A70G and C4A A14U C34G A65U cannot be ordered by yeast fitness: ≤ 0.5 for the first, ≤ 0.5 for the second.

C4A A14U C34G C55U A65C and C4A A15C C66U cannot be ordered by yeast fitness: ≤ 0.5 for the first, ≤ 0.5 for the second.

First: C4A A15G C22U A36U C60A
Second: C4A A15G C27U
The yeast fitness of the first is lower: ≤ 0.5 for the first, 0.664 for the second.

Going from C4A A15G C31G G50A to C4A A15G C62U, the yeast fitness rises from ≤ 0.5 to 0.594.

First: C4A A15G G17A
Second: C4A A15G G17A C33U G39C C55A G67C
The yeast fitness of the first is higher: 0.724 for the first, ≤ 0.5 for the second.

C4A A15U G18C C55U G56C G67A and C4A A20C A42U C66U cannot be ordered by yeast fitness: ≤ 0.5 for the first, ≤ 0.5 for the second.

Going from C4A A20C C27U to C4A A20C C27U G50A, the yeast fitness falls from 0.636 to 0.597.

First: C4A A20C C29A
Second: C4A A20G
The yeast fitness of the first is lower: ≤ 0.5 for the first, 0.859 for the second.

First: C4A A20G G58A A70C
Second: C4A A20U A43U A57C
The yeast fitness of the first is higher: 1.02 for the first, ≤ 0.5 for the second.

C4A A20U U28A C31U C55G A57C and C4A A21G C60G G67A cannot be ordered by yeast fitness: ≤ 0.5 for the first, ≤ 0.5 for the second.

First: C4A A21U
Second: C4A A36C
The yeast fitness of the first is lower: 0.676 for the first, 0.686 for the second.

C4A A36C A57G A65U and C4A A36G C55A C61U cannot be ordered by yeast fitness: ≤ 0.5 for the first, ≤ 0.5 for the second.

First: C4A A37C
Second: C4A A37U C55U
The yeast fitness of the first is higher: 0.707 for the first, 0.585 for the second.

Compared with C4A A40C, C4A A40U is higher in yeast fitness: 0.812 for the first, 0.94 for the second.

Going from C4A A42G C60G to C4A A42U A57U G58C, the yeast fitness falls from 0.53 to ≤ 0.5.

Going from C4A A42U A69U to C4A A43C G51A G56C, the yeast fitness falls from 0.625 to 0.516.

Going from C4A A45C G52A G67U to C4A A45U C55U A70C, the yeast fitness falls from 0.577 to ≤ 0.5.

Going from C4A A65G to C4A A65U, the yeast fitness falls from 0.946 to 0.719.

Compared with C4A A70G, C4A A70U is lower in yeast fitness: 0.93 for the first, 0.879 for the second.

Going from C4A C5A A20U to C4A C5A C11G A15U U19C A21U, the yeast fitness falls from 0.605 to ≤ 0.5.

Compared with C4A C5A C22A U28G C33G A57G, C4A C5G A57U G68U is higher in yeast fitness: ≤ 0.5 for the first, 0.575 for the second.

C4A C5G C22U and C4A C5G C24U G25A A57U cannot be ordered by yeast fitness: ≤ 0.5 for the first, ≤ 0.5 for the second.

Going from C4A C5G U53A to C4A C5U C22U C34A, the yeast fitness rises from ≤ 0.5 to 0.576.

C4A C5U C22U C34A A65U and C4A C5U C22U C34A C49G cannot be ordered by yeast fitness: ≤ 0.5 for the first, ≤ 0.5 for the second.

C4A C5U C22U C34A C61G and C4A C5U C22U C34A C62G cannot be ordered by yeast fitness: ≤ 0.5 for the first, ≤ 0.5 for the second.

C4A C5U C22U C34A C62U A70U and C4A C5U C24U U53A A65G cannot be ordered by yeast fitness: ≤ 0.5 for the first, ≤ 0.5 for the second.

Going from C4A C5U C29G C33U U59G A69C to C4A C5U C30U A45G, the yeast fitness falls from 0.533 to 0.516.

First: C4A C5U C34U U64G
Second: C4A C5U C34U U64G A69U
The yeast fitness of the first is higher: 0.576 for the first, ≤ 0.5 for the second.

C4A C5U G39C A42C and C4A C5U U8C cannot be ordered by yeast fitness: ≤ 0.5 for the first, ≤ 0.5 for the second.

First: C4A C11A C33G
Second: C4A C11A C33G A57C C61G
The yeast fitness of the first is higher: 0.544 for the first, 0.534 for the second.

Compared with C4A C11A U13C A70U, C4A C11G is higher in yeast fitness: ≤ 0.5 for the first, 0.769 for the second.

Going from C4A C11G C31U G38C G52A C66G to C4A C11G C34U, the yeast fitness falls from 0.649 to ≤ 0.5.

C4A C11G U13G G25A C62U G63A and C4A C11U A21U G23A cannot be ordered by yeast fitness: ≤ 0.5 for the first, ≤ 0.5 for the second.

Going from C4A C11U A45U C66U to C4A C11U C34G C62A, the yeast fitness rises from ≤ 0.5 to 0.748.

Compared with C4A C11U U32A G38C C55U G58A G67A, C4A C11U U32A G38C U47A U53G is higher in yeast fitness: ≤ 0.5 for the first, 0.56 for the second.

Going from C4A C22A to C4A C22A C55U, the yeast fitness falls from 0.706 to ≤ 0.5.

C4A C22G C29U U35C and C4A C22G C55G G63C cannot be ordered by yeast fitness: ≤ 0.5 for the first, ≤ 0.5 for the second.

First: C4A C22G G51C A65C
Second: C4A C22U A40G A43U C46G C49G C62U
The yeast fitness of the first is higher: 0.731 for the first, 0.527 for the second.

First: C4A C22U C24A C29A A36C
Second: C4A C22U C33G A45C U47C U53G A69C
The yeast fitness of the first is higher: 0.518 for the first, ≤ 0.5 for the second.

Going from C4A C22U U54A to C4A C24A G51C, the yeast fitness falls from 0.685 to 0.595.

First: C4A C24G C30U A45G
Second: C4A C24G U32C C62U A69C
The yeast fitness of the first is higher: 0.523 for the first, ≤ 0.5 for the second.

C4A C24U C46U C55A C66U and C4A C24U U47G cannot be ordered by yeast fitness: ≤ 0.5 for the first, ≤ 0.5 for the second.

C4A C27A C62A and C4A C27G A42G U53A cannot be ordered by yeast fitness: ≤ 0.5 for the first, ≤ 0.5 for the second.

First: C4A C27G C31G
Second: C4A C27G C46U
The yeast fitness of the first is lower: ≤ 0.5 for the first, 0.636 for the second.

C4A C27G G52A gave a yeast fitness of 0.713.
